Consider 13 molecules from ChEMBL document CHEMBL1142973, “Enzymatically activated cycloSal-d4T-monophosphates: The third generation of cycloSal-pronucleotides” (J Med Chem, 2007).

The nature of data set [1]: Chemical stability in phosphate buffer at pH 7.3. The format is physicochemical. In a few lines:
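Triesters incubated in aqueous 25 mM phosphate buffer, pH 7.3; hydrolysis products (d4TMP, salicyl alcohol) followed by HPLC to give half-lives.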

The test system of data set [2] is Human immunodeficiency virus 1. As to the kind of experiment: Antiviral activity against HIV1 in CEM/0 cells. It counts as functional, organism-based. Conditions: Human immunodeficiency virus 1, CCRF-CEM. In a few lines: (§1)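 CEM/0 cells at 4 × 10^5 cells/mL infected with HIV (HIV-1, or HIV-2 strain ROD) at ~100 CCID50 per mL; virus stocks from infected MT-4 cell supernatants. Mixed 1:1 with compound dilutions, 4-5 days; giant cell formation scored microscopically. EC50, means of two to three independent experiments.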

Data set [3] deals with Human immunodeficiency virus 2. The data set can be described thus: Antiviral activity against HIV2 ROD in CEM/0 cells. The format is functional, organism-based. The settings on record: Human immunodeficiency virus 2, ROD, CCRF-CEM. Summed up:
as §1

The test system of data set [4] is Human immunodeficiency virus 2. The data set can be described thus: Antiviral activity against HIV2 ROD in CEM/TK- cells. The settings on record: Human immunodeficiency virus 2, ROD. The format is functional, organism-based. In a few lines:
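Thymidine kinase-deficient CEM/TK- cells at 4 × 10^5 cells/mL infected with HIV-2 (ROD, MT-4-grown stock) at ~100 CCID50/mL; mixed 1:1 with compound dilutions; giant cell formation scored microscopically after 4-5 days. EC50 as means of two to three independent experiments.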

A short description of data set [5]: Hydrolysis half life in CEM cell extracts at pH 6.9. It counts as ADME. The settings on record: human, CEM (CCRF-CEM) cell extracts.
Data set [6] is described as follows: Hydrolysis half life in […]/FCS medium at pH 7.6. The settings on record: cattle, […]/FCS culture medium. It counts as ADME. In a few lines:
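Incubated in RPMI-1640 culture medium with 10% heat-inactivated fetal calf serum, pH 7.6; cleavage products followed by HPLC to derive half-lives.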

The nature of data set [7]: Hydrolysis half life in human serum at pH 6.8. It counts as ADME, cell-free. In a few lines:
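Incubation in human serum pooled from hospital blood samples, pH 6.8, without acetic acid stop; products analysed by HPLC; half-life determined.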

Take `Cc1cn([C@H]2C=C[C@@H](COP3(=O)OCc4cc(Br)ccc4O3)O2)c(=O)[nH]c1=O` (stereo partly specified): the half-life (in general, the time in which the quantity being followed falls by half) in data set [1] is 0.88 h. Besides, the values for the concentration for a half-maximal effect (EC50) in data set [2], in data set [3] and in data set [4] were 140 nM, 260 nM and 15000 nM, respectively.
Consider `Cc1cn([C@H]2C=C[C@@H](COP3(=O)OCc4cc(C=O)cc(C(C)(C)C)c4O3)O2)c(=O)[nH]c1=O` (stereo partly specified), for which the half-life in data set [1] is 0.95 h. For the same molecule, the values for the concentration giving a half-maximal response (EC50) in data set [2], in data set [3] and in data set [4] were 450 nM, 600 nM and 17500 nM, respectively.
Regarding `Cc1cn([C@H]2C=C[C@@H](COP3(=O)OCc4cc(CCC(=O)OCOC(=O)C(C)C)ccc4O3)O2)c(=O)[nH]c1=O` (stereo partly specified), the half-life was 3.9 h in data set [1] and 0.9 h in data set [5]. In addition, the figures for the EC50 in data set [2], in data set [3] and in data set [4] were 260 nM, 600 nM and 1730 nM, respectively.
In data set [1], `Cc1cn([C@H]2C=C[C@@H](COP3(=O)OCc4cc(C=O)ccc4O3)O2)c(=O)[nH]c1=O` (stereo partly specified) showed a half-life of 0.18 h. Moreover, the EC50 – broadly, the concentration that produces a half-maximal response – came to 410 nM in data set [2], 150 nM in data set [3] and 5000 nM in data set [4].
In turn, `Cc1cc(C=O)cc2c1OP(=O)(OC[C@@H]1C=C[C@H](n3cc(C)c(=O)[nH]c3=O)O1)OC2` (stereo partly specified) showed a half-life in data set [1] of 0.35 h.
In the case of `Cc1cn([C@H]2C=C[C@@H](COP3(=O)OCc4cc(CCC(=O)OCOC(=O)C(C)(C)C)ccc4O3)O2)c(=O)[nH]c1=O` (stereo partly specified), the results for the half-life in data set [1] and in data set [5] were 5.6 h and 0.38 h, respectively. Moreover, the EC50 in data set [2] came out at 230 nM; in data set [3], 330 nM; in data set [4] it was 700 nM.
As for `Cc1cn([C@H]2C=C[C@@H](COP3(=O)OCc4cc([N+](=O)[O-])ccc4O3)O2)c(=O)[nH]c1=O` (stereo partly specified), the half-maximal effective concentration (EC50) amounted to 290 nM in data set [2], 400 nM in data set [3] and 40000 nM in data set [4].
`Cc1cn([C@H]2C=C[C@@H](COP3(=O)OCc4cccc(C(C)(C)C)c4O3)O2)c(=O)[nH]c1=O` (stereo partly specified) had a half-life in data set [1] of 73 h. Moreover, the EC50 in data set [2] is 180 nM; in data set [3] it was 650 nM; in data set [4], 330 nM.
With `Cc1cccc2c1OP(=O)(OC[C@@H]1C=C[C@H](n3cc(C)c(=O)[nH]c3=O)O1)OC2` (stereo partly specified), the half-life in data set [1] is 17.5 h; in data set [5], 14.5 h. Also, the half-maximal effective concentration (EC50) in data set [2] was 60 nM; in data set [3] it was 70 nM; in data set [4], 50 nM.
In the case of `CC(=O)OC(OC(C)=O)c1cc2c(c(C(C)(C)C)c1)OP(=O)(OC[C@@H]1C=C[C@H](n3cc(C)c(=O)[nH]c3=O)O1)OC2` (stereo partly specified), the half-life is 7 h in data set [1], 0.12 h in data set [5], 4.7 h in data set [6] and 8.7 h in data set [7]. Moreover, the EC50 in data set [2] was found to be 320 nM; in data set [3] it was 750 nM; in data set [4] it was 3000 nM.
Turning to `CC(=O)OC(OC(C)=O)c1ccc2c(c1)COP(=O)(OC[C@@H]1C=C[C@H](n3cc(C)c(=O)[nH]c3=O)O1)O2` (stereo partly specified), the half-life in data set [1] was 1.2 h; in data set [5], 0.08 h; in data set [6], 0.9 h; in data set [7], 1.5 h. In addition, the EC50 in data set [2] was found to be 420 nM; in data set [3], 400 nM; in data set [4] it was 10500 nM.
As to `CC(=O)OC(OC(C)=O)c1cc(C)c2c(c1)COP(=O)(OC[C@@H]1C=C[C@H](n3cc(C)c(=O)[nH]c3=O)O1)O2` (stereo partly specified), the half-life in data set [1] was 2.3 h; in data set [5], 0.08 h; in data set [6], 1.5 h; in data set [7], 3.6 h.
Take `Cc1cn([C@H]2C=C[C@@H](CO)O2)c(=O)[nH]c1=O` [STAVUDINE]: the values for the EC50 in data set [2], in data set [3] and in data set [4] were 480 nM, 630 nM and 47500 nM, respectively.
